Laboratory results: ChEMBL document CHEMBL1128718, “2-Substituted penems with amino acid-related side chains: synthesis and antibacterial activity of a new series of beta-lactam antibiotics” (1995)
Values after ≈ are worked out from the molar mass of the structure shown.

Tests used:
Format in all cases: functional
Aeromonas = test: In Vitro Anti Bacterial Activity (MIC90) against 90% of tested clinical Isolates of Aeromonas species(21)
In short: (§1)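 Over 500 clinical isolates tested in total; the line gives the isolate count. MIC90 for aerobes by dilution in Mueller Hinton 2 medium, inoculum 10⁴ cells/mL, incubated 24 h at 37 °C.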

[1] = test system: Acinetobacter calcoaceticus subsp. anitratus; test: In Vitro Anti Bacterial Activity (MIC90) against 90% of tested clinical Isolates of Acinetobacter anitratus(20); in short: as §1
Moraxella catarrhalis = test: In Vitro Anti Bacterial Activity (MIC90) against 90% of tested clinical Isolates of Branhamella catarrhalis(27)
Bacteroides fragilis = test: In Vitro Anti Bacterial Activity (MIC90) against 90% of tested clinical Isolates of Bacteroides fragilis(15)
In short: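 Anaerobic clinical isolates. MIC90 by dilution in Wilkins-Chalgren agar, inoculum 10⁵ cells/mL, incubated 24–48 h at 37 °C.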

Clostridium perfringens = test: In Vitro Anti Bacterial Activity (MIC90) against 90% of tested clinical Isolates of Clostridium perfringens(27)
In short: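 MIC90 over clinical isolates of this anaerobic species, taken from the MIC distribution. Anaerobes were tested on Wilkins-Chalgren agar with an inoculum of 10⁵ cells/mL and incubated 24–48 h at 37 °C.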

Citrobacter freundii = test: In Vitro Anti Bacterial Activity (MIC90) against 90% of tested clinical Isolates of Citrobacter freundii(20); in short: as §1
Enterococcus faecalis [2] = test: In Vitro Anti Bacterial Activity (MIC90) against 90% of tested clinical Isolates of Enterococcus faecalis(47); in short: as §1
Enterococcus faecium = test: In Vitro Anti Bacterial Activity (MIC90) against 90% of tested clinical Isolates of Enterococcus faecium(47); in short: as §1
Enterococcus faecalis [3] = test: In Vitro antibacterial activity against (Ef) Enterococcus faecalis ATCC 29212
In short: (§2)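 Panel of standard ATCC strains plus modified strains: methicillin-resistant, hyperpermeable, β-lactamase-producing (TEM1, TEM2, SHV) and β-lactamase-lacking. MIC determined in Mueller Hinton 2 medium, inoculum 10⁴ cells/mL, incubated 24 h at 37 °C.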

Escherichia coli [4] = test: In Vitro Anti Bacterial Activity (MIC90) against 90% of tested clinical Isolates of Escherichia coli; in short: as §1
Klebsiella aerogenes = test: In Vitro Anti Bacterial Activity (MIC90) against 90% of tested clinical Isolates of Enterobacter aerogenes(19); in short: as §1
Escherichia coli [5] = test: In Vitro antibacterial activity against (Ec L) Escherichia coli […] strain; in short: as §2
Escherichia coli [6] = test: In Vitro antibacterial activity against (Ec SHV) Escherichia coli […] strain; in short: as §2
Escherichia coli [7] = test: In Vitro antibacterial activity against (Ec TEM1) Escherichia coli […] strain; in short: as §2
Escherichia coli [8] = test: In Vitro antibacterial activity against (Ec TEM2) Escherichia coli […] strain; in short: as §2
Escherichia coli [9] = test: In Vitro antibacterial activity against (Ec) Escherichia coli ATCC 25922; in short: as §2
Haemophilus influenzae = test: In Vitro Anti Bacterial Activity (MIC90) against 90% of tested clinical Isolates of Haemophilus Influenzae(21)
In short: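 Clinical isolates. MIC90 in Haemophilus Test Medium Base plus Haemophilus Test Medium Supplement, inoculum 10⁴ cells/mL, incubated 24–48 h at 37 °C.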

Klebsiella pneumoniae = test: In Vitro Anti Bacterial Activity (MIC90) against 90% of tested clinical Isolates of Klebsiella pneumoniae(20); in short: as §1
Listeria monocytogenes [10] = test: In Vitro Anti Bacterial Activity (MIC90) against 90% of tested clinical Isolates of Listeria monocytogenes (20); in short: as §1
Morganella morganii = test: In Vitro Anti Bacterial Activity (MIC90) against 90% of tested clinical Isolates of Morganella morganii(10); in short: as §1
Pseudomonas aeruginosa [11] = test: In Vitro antibacterial activity against (Pa G242) hyperpermeable Pseudomonas aeruginosa strain; in short: as §2
Pseudomonas aeruginosa [12] = test: In Vitro antibacterial activity against (Pa) Pseudomonas aeruginosa ATCC 27853; in short: as §2
Pseudomonas aeruginosa [13] = test: In Vitro antibacterial activity against (Pa) hyperpermeable Pseudomonas aeruginosa […] strain; in short: as §2
Proteus vulgaris = test: In Vitro Anti Bacterial Activity (MIC90) against 90% of tested clinical Isolates of Proteus vulgaris(10); in short: as §1
Providencia stuartii = test: In Vitro Anti Bacterial Activity (MIC90) against 90% of tested clinical Isolates of Providencia stuartii(10); in short: as §1
Providencia rettgeri = test: In Vitro Anti Bacterial Activity (MIC90) against 90% of tested clinical Isolates of Providencia rettgeri(10); in short: as §1
Proteus mirabilis = test: In Vitro Anti Bacterial Activity (MIC90) against 90% of tested clinical Isolates of Proteus mirabilis(16); in short: as §1
Pseudomonas aeruginosa [14] = test: In Vitro Anti Bacterial Activity (MIC90) against 90% of tested clinical Isolates of Pseudomonas aeruginosa(11); in short: as §1
[15] = test system: Staphylococcus epidermidis; test: In Vitro Anti Bacterial Activity (MIC90) against 90% of tested clinical Isolates of Staphylococcus epidermidis (13); in short: as §1
Streptococcus agalactiae = test: In Vitro Anti Bacterial Activity (MIC90) against 90% of tested clinical Isolates of Streptococcus agalactiaeB(21)
Staphylococcus aureus [16] = test: In Vitro Anti Bacterial Activity (MIC90) against 90% of tested clinical Isolates of Staphylococcus aureus MS (6); in short: as §1
Staphylococcus aureus [17] = test: In Vitro Anti Bacterial Activity (MIC90) against 90% of tested clinical Isolates of Staphylococcus aureus MV (20)
Staphylococcus aureus [18] = test: In vitro antibacterial activity against Sa MR(I) heterogeneous methicillin resistant Staphylococcus aureus
In short: (§3)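 MIC was determined in Mueller Hinton 2 medium with an inoculum of 10⁴ cells/mL and incubation for 24 h at 37 °C. Strains: Sa(I) is S. aureus ATCC 29213; Sa MR(I) is a heterogeneous methicillin-resistant S. aureus; Sa MR(II) is a homogeneous methicillin-resistant S. aureus.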

Staphylococcus aureus [19] = test: In vitro antibacterial activity against Sa MR(II) homogeneous methicillin resistant Staphylococcus aureus; in short: as §3
Staphylococcus aureus [20] = test: In vitro antibacterial activity against Sa(I) Staphylococcus aureus ATCC 29213; in short: as §3
Staphylococcus aureus [21] = test: In vitro antibacterial activity against Sa(II) Staphylococcus aureus ATCC 25923; in short: as §2
Streptococcus pyogenes = test: In Vitro Anti Bacterial Activity (MIC90) against 90% of tested clinical Isolates of Streptococcus pyogenes(31)
Streptococcus pneumoniae = test: In Vitro Anti Bacterial Activity (MIC90) against 90% of tested clinical Isolates of Streptococcus pneumoniae (23)
Yersinia sp. = test: In Vitro Anti Bacterial Activity (MIC90) against 90% of tested clinical Isolates of Yersinia species(20); details: Yersinia sp. (in: enterobacteria)
[22] = test system: Stenotrophomonas maltophilia; test: In Vitro Anti Bacterial Activity (MIC90) against 90% of tested clinical Isolates of Xanthomonas maltophilia(9); in short: as §1
Escherichia coli [23] = test: In Vitro antibacterial activity against (Ec DC2) hyperpermeable Escherichia coli strain; in short: as §2
Listeria monocytogenes [24] = test: In Vitro Anti Bacterial Activity (MIC 90) against 90% of tested clinical Isolates of Listeria monocytogenes (20); in short: as §1

## C[C@@H](O)[C@H]1C(=O)N2C(C(=O)O)=C(CN(C)CC(N)=O)S[C@H]12
Aeromonas
  MIC90: 1 µg/mL (≈ 3.17 µM)
[1]
  MIC90: 16 µg/mL (≈ 50.7 µM)
Moraxella catarrhalis
  MIC90: 0.25 µg/mL (≈ 0.793 µM)
Bacteroides fragilis
  MIC90: 2 µg/mL (≈ 6.34 µM)
Clostridium perfringens
  MIC90: 0.5 µg/mL (≈ 1.59 µM)
Citrobacter freundii
  MIC90: 1 µg/mL (≈ 3.17 µM)
Enterococcus faecalis [2]
  MIC90: 8 µg/mL (≈ 25.4 µM)
Enterococcus faecium
  MIC90: > 64 µg/mL
Enterococcus faecalis [3]
  MIC: 4 µg/mL (≈ 12.7 µM)
Escherichia coli [4]
  MIC90: 0.25 µg/mL (≈ 0.793 µM)
Klebsiella aerogenes
  MIC90: 8 µg/mL (≈ 25.4 µM)
Escherichia coli [5]
  MIC: 0.25 µg/mL (≈ 0.793 µM)
Escherichia coli [6]
  MIC: 0.5 µg/mL (≈ 1.59 µM)
Escherichia coli [7]
  MIC: 0.25 µg/mL (≈ 0.793 µM)
Escherichia coli [8]
  MIC: 0.5 µg/mL (≈ 1.59 µM)
Escherichia coli [9]
  MIC: 0.25 µg/mL (≈ 0.793 µM)
Haemophilus influenzae
  MIC90: 2 µg/mL (≈ 6.34 µM)
Klebsiella pneumoniae
  MIC90: 0.5 µg/mL (≈ 1.59 µM)
Listeria monocytogenes [10]
  MIC90: 0.5 µg/mL (≈ 1.59 µM)
Morganella morganii
  MIC90: 2 µg/mL (≈ 6.34 µM)
Pseudomonas aeruginosa [11]
  MIC: 4 µg/mL (≈ 12.7 µM)
Pseudomonas aeruginosa [12]
  MIC: > 64 µg/mL
Pseudomonas aeruginosa [13]
  MIC: 0.5 µg/mL (≈ 1.59 µM)
Proteus vulgaris
  MIC90: 2 µg/mL (≈ 6.34 µM)
Providencia stuartii
  MIC90: 2 µg/mL (≈ 6.34 µM)
Providencia rettgeri
  MIC90: 2 µg/mL (≈ 6.34 µM)
Proteus mirabilis
  MIC90: 1 µg/mL (≈ 3.17 µM)
Pseudomonas aeruginosa [14]
  MIC90: > 64 µg/mL
[15]
  MIC90: 0.015 µg/mL (≈ 0.0476 µM)
Streptococcus agalactiae
  MIC90: 0.06 µg/mL (≈ 0.19 µM)
Staphylococcus aureus [16]
  MIC90: 0.0075 µg/mL (≈ 0.0238 µM)
Staphylococcus aureus [17]
  MIC90: 4 µg/mL (≈ 12.7 µM)
Staphylococcus aureus [18]
  MIC: 0.06 µg/mL (≈ 0.19 µM)
Staphylococcus aureus [19]
  MIC: 1 µg/mL (≈ 3.17 µM)
Staphylococcus aureus [20]
  MIC: 0.06 µg/mL (≈ 0.19 µM)
Staphylococcus aureus [21]
  MIC: 0.015 µg/mL (≈ 0.0476 µM)
Streptococcus pyogenes
  MIC90: 0.06 µg/mL (≈ 0.19 µM)
Streptococcus pneumoniae
  MIC90: 0.06 µg/mL (≈ 0.19 µM)
Yersinia sp.
  MIC90: 0.5 µg/mL (≈ 1.59 µM)
[22]
  MIC90: > 64 µg/mL
Escherichia coli [23]
  MIC: 0.25 µg/mL (≈ 0.793 µM)

## C[C@@H](O)[C@H]1C(=O)N2C(C(=O)O)=C(CN(C)[C@@H](C)C(N)=O)S[C@H]12
Aeromonas
  MIC90: 2 µg/mL (≈ 6.07 µM)
[1]
  MIC90: 32 µg/mL (≈ 97.2 µM)
Moraxella catarrhalis
  MIC90: 0.5 µg/mL (≈ 1.52 µM)
Bacteroides fragilis
  MIC90: 8 µg/mL (≈ 24.3 µM)
Clostridium perfringens
  MIC90: 0.5 µg/mL (≈ 1.52 µM)
Citrobacter freundii
  MIC90: 1 µg/mL (≈ 3.04 µM)
Enterococcus faecalis [2]
  MIC90: 8 µg/mL (≈ 24.3 µM)
Enterococcus faecium
  MIC90: > 64 µg/mL
Enterococcus faecalis [3]
  MIC: 4 µg/mL (≈ 12.1 µM)
Escherichia coli [4]
  MIC90: 0.25 µg/mL (≈ 0.759 µM)
Klebsiella aerogenes
  MIC90: 32 µg/mL (≈ 97.2 µM)
Escherichia coli [5]
  MIC: 0.25 µg/mL (≈ 0.759 µM)
Escherichia coli [6]
  MIC: 0.5 µg/mL (≈ 1.52 µM)
Escherichia coli [7]
  MIC: 0.25 µg/mL (≈ 0.759 µM)
Escherichia coli [8]
  MIC: 1 µg/mL (≈ 3.04 µM)
Escherichia coli [9]
  MIC: 0.25 µg/mL (≈ 0.759 µM)
Haemophilus influenzae
  MIC90: 4 µg/mL (≈ 12.1 µM)
Klebsiella pneumoniae
  MIC90: 1 µg/mL (≈ 3.04 µM)
Pseudomonas aeruginosa [11]
  MIC: 0.25 µg/mL (≈ 0.759 µM)
Pseudomonas aeruginosa [12]
  MIC: > 64 µg/mL
Pseudomonas aeruginosa [13]
  MIC: 1 µg/mL (≈ 3.04 µM)
Pseudomonas aeruginosa [14]
  MIC90: > 64 µg/mL
[15]
  MIC90: 0.25 µg/mL (≈ 0.759 µM)
Streptococcus agalactiae
  MIC90: 0.06 µg/mL (≈ 0.182 µM)
Staphylococcus aureus [16]
  MIC90: 0.12 µg/mL (≈ 0.364 µM)
Staphylococcus aureus [17]
  MIC90: 8 µg/mL (≈ 24.3 µM)
Staphylococcus aureus [18]
  MIC: 0.12 µg/mL (≈ 0.364 µM)
Staphylococcus aureus [19]
  MIC: 2 µg/mL (≈ 6.07 µM)
Staphylococcus aureus [20]
  MIC: 0.015 µg/mL (≈ 0.0455 µM)
Staphylococcus aureus [21]
  MIC: 0.06 µg/mL (≈ 0.182 µM)
Streptococcus pyogenes
  MIC90: 0.06 µg/mL (≈ 0.182 µM)
Streptococcus pneumoniae
  MIC90: 0.06 µg/mL (≈ 0.182 µM)
Yersinia sp.
  MIC90: 0.5 µg/mL (≈ 1.52 µM)
[22]
  MIC90: > 64 µg/mL
Escherichia coli [23]
  MIC: 1 µg/mL (≈ 3.04 µM)
Listeria monocytogenes [24]
  MIC90: 0.5 µg/mL (≈ 1.52 µM)
